The values that follow come from ChEMBL document CHEMBL3232839, “Identification of isosilybin a from milk thistle seeds as an agonist of peroxisome proliferator-activated receptor gamma” (J Nat Prod, 2014).

Assay [1] addresses T1, Peroxisome proliferator-activated receptor gamma (Homo sapiens) (UniProt P37231).
T1 sequence (whole entry): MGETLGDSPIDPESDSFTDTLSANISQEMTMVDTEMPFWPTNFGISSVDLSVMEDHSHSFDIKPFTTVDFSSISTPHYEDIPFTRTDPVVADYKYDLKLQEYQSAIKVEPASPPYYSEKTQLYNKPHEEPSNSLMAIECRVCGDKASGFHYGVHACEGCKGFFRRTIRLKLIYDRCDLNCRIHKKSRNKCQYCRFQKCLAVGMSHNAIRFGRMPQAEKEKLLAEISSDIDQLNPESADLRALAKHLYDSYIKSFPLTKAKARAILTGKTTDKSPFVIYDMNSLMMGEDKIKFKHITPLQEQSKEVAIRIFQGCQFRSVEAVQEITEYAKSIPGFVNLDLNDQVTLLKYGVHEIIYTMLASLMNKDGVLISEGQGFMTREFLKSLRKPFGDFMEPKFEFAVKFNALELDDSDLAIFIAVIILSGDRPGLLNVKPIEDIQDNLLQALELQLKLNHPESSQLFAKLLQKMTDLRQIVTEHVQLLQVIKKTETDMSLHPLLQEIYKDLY
Briefly: Transactivation of human PPAR-gamma expressed in HEK293 cells after 18 hrs by luciferase reporter gene assay relative to control. It counts as cell-based. The essentials: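 HEK-293 cells transiently co-transfected by calcium phosphate with full-length human PPARγ expression plasmid (pSG5-PL-hPPAR-gamma1), tk-PPREx3-luc reporter and EGFP internal control. Cells were reseeded and treated for 18 h, with 0.1% DMSO as vehicle. Luciferase was normalized to EGFP fluorescence and expressed as fold induction over vehicle. Means ± SD of three independent experiments, each in quadruplicate.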
Background: Reporter assays use an easily measured gene product as a stand-in for the process of interest.

Assay [2] deals with T1, Peroxisome proliferator-activated receptor gamma (Homo sapiens). Briefly: Reduction of pioglitazone-mediated human PPAR-gamma activation expressed in HEK293 cells after 18 hrs by luciferase reporter gene assay. Format: cell-based. The essentials:
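Co-treatment assay in human PPARγ/tk-PPREx3-luc/EGFP-transfected HEK-293 cells. Pioglitazone at varied concentrations was applied with or without 30 μM compound for 18 h, with DMSO vehicle at 0.1%. Luciferase was normalized to EGFP fluorescence and expressed as fold over vehicle. Means ± SD of three independent experiments in quadruplicate.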

Assay [3] shares this target. Briefly: Agonist activity at human PPAR-gamma expressed in HEK293 cells at 30 uM after 18 hrs by luciferase reporter gene assay relative to control.
The target is the same in assay [4]. Briefly: Agonist activity at human PPAR-gamma expressed in HEK293 cells at 30 uM after 18 hrs by luciferase reporter gene assay in presence of T0070907.

Activity calls are given as the source filed them. The rule behind the calls is not given here.

For `COc1cc([C@H]2Oc3ccc([C@H]4Oc5cc(O)cc(O)c5C(=O)[C@@H]4O)cc3O[C@@H]2CO)ccc1O`, the Activity entry in assay [1] is “Dose-dependent effect”. The outcome in assay [2] was Active. In addition, in assay [3], the fold change (FC) is 2.08. Besides, the result in assay [4] was inactive.

Turning to `COc1cc([C@@H]2Oc3ccc([C@H]4Oc5cc(O)cc(O)c5C(=O)[C@@H]4O)cc3O[C@H]2CO)ccc1O`, the result in assay [3] was inactive.

`O=C1c2c(O)cc(O)cc2O[C@H](c2ccc(O)c(O)c2)[C@H]1O`: in assay [3], the outcome was inactive.

Consider `COc1cc([C@@H]2[C@H]3CO[C@@]4(O)C(=O)[C@@H]2C=C([C@H]2Oc5cc(O)cc(O)c5C(=O)[C@@H]2O)[C@@H]34)ccc1O`, for which, in assay [3], the outcome was inactive.

In the case of `COc1cc([C@H]2Oc3cc([C@H]4Oc5cc(O)cc(O)c5C(=O)[C@@H]4O)ccc3O[C@@H]2CO)ccc1O`, in assay [3], the result was inactive.

Take `COc1cc([C@@H]2Oc3cc([C@H]4Oc5cc(O)cc(O)c5C(=O)[C@@H]4O)ccc3O[C@H]2CO)ccc1O`: the result in assay [3] was inactive.

`COc1cc(C2Oc3c(O)cc([C@H]4Oc5cc(O)cc(O)c5C(=O)[C@@H]4O)cc3C2CO)ccc1O` (stereo not given in full): the result in assay [3] was inactive.
